ARFGAP1 inhibitor – inhibitors of rat ARFGAP1 GAP activity, primary screen, biochemical, fluorescence polarization, GDP tracer | Arfgap1-stimulated ARF1 GTP hydrolysis, GDP FP detection | inhibition, % at 16.5 µM | hit rate 0.26% among 360,000 | ADP-ribosylation factor GTPase-activating protein 1 (Rattus norvegicus), Q62848 | AID 651572, 2012;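 active = inhibition above a per-plate limit, mean inhibition of low control wells plus 3 SD, cut at about 25% in these data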;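 note: 0% = DMSO wells with enzyme and 100% = wells lacking Arfgap1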
Target sequence (Q62848 1-136 limits assumed): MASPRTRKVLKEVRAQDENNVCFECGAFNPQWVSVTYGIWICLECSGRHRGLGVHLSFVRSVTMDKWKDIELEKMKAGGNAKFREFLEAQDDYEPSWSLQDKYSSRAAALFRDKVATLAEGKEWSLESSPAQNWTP
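Material: rat Arfgap1 GAP domain (His6, aa 1-136), purified enzyme. Also added: human ARF1(Δ1-17)-GTP substrate. Compound dosing: 16.5 µM single point, 1.26% DMSO. Timing: enzyme reaction 120 min at 25 °C after 20 min preincubation. Signal: GDP detection by fluorescence polarization. Read-out basis: percent inhibition of GAP-stimulated GDP formation, scaled between DMSO and no-Arfgap1 medians.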
V-ATPase pH – regulators of yeast V-ATPase proton pumping, primary screen, pHLuorin cytosolic pH fluorescence. S. cerevisiae. response, % at 10 µM. hit rate 0.37% among 350,000. AID 504577, 2011; in the data active = response mostly above about 7.3%, no sharp cut-off; inactive = mostly below about 5.4%; note: actives read high
NRP1-CendR mod – modulators of CendR peptide binding to NRP-1, primary screen, biochemical, fluorescence polarization, uHTS; hit rate 0.85% among 360,000; FAM-RPARPAR peptide binding to NRP-1; inhibition, % at 25 µM;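 active = inhibition or corrected inhibition above about 18%, plus a signal ratio from 0.5 to 1.5, limit read from the data, passing the limit was not always enough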
ASAP1 GAP inh – inhibitors of human ASAP1 ArfGAP activity, primary screen, biochemical, fluorescence polarization. Arf-GAP with SH3 domain, ANK repeat and PH domain-containing protein 1 (Homo sapiens), …. ASAP1-stimulated ARF1 GTP hydrolysis, GDP FP detection. hit rate 0.19% among 360,000. inhibition, % at 16.5 µM; in the data active = inhibition above about 25%;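 note: 0% = vehicle with enzyme and substrate and 100% = no enzyme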
Granule exo inh – LAMP-1 surface exposure blockers, TALL-104 cells – cell-based, flow cytometry, MLPCN library, primary screen. TALL-104 LAMP-1 surface exposure; cells stimulated with thapsigargin and PMA. inhibition, % at 10 µM. hit rate 0.66% among 360,000. AID 651702, 2012;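 active = inhibition above about 55%, limit read from the data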
* marks the source's active call; other numbers are inactive results; nt = not tested or not shown. Sampled rows, rich in hits. Any-hit rate of the full collection: about 2.2%.

SMILES	ARFGAP1 inhibitor	V-ATPase pH	NRP1-CendR mod	ASAP1 GAP inh	Granule exo inh
C[C@H](CO)N1C[C@H](C)[C@@H](CN(C)Cc2ccc(Cl)c(Cl)c2)Oc2c(NS(=O)(=O)c3ccc(F)cc3)cccc2C1=O	1	0	7	31*	-9
CCOC(=O)c1ccc(-c2c(-c3ccccc3OC)oc3ccccc23)cc1F	-1	-1	16	1	-1
CCCCN(C(=O)c1ccccc1Br)C(c1ccc(OC)cc1)c1nc2ccccc2[nH]1 (configuration not stated)	4	nt	12	12	0
COc1ccc2nc(-c3ccc(CN4CCC(c5nc6ccccc6[nH]5)CC4)cc3)c(-c3ccccc3)nc2c1	-3	nt	nt	13	nt
COc1cccc(OCC(=O)NNC(=S)Nc2ccc(Cl)cc2Cl)c1	3	0	24*	7	-2
COc1ccc(C2c3ccc4ccccc4c3Oc3ncn(CCCO)c(=N)c32)cc1 (configuration not stated)	8	-1	-3	5	65*
CCOc1ccc(C(=O)C(CCC(CN(C)C)C(=O)c2ccc(OCC)cc2)CN(C)C)cc1 (configuration not stated)	0	9.6*	4	-3	60*
Cc1cc(OCC(O)CN2CCN(c3ccccn3)CC2)cc(C)c1Cl (configuration not stated)	-6	-4	8	11	-2
COc1cc(/C=C(/C#N)C(=O)NC(C)c2ccccc2)cc(OC)c1O (configuration not stated)	-2	-6	-91	15	-4
CCCCn1c(N)c(N(CCOC)C(=O)C(C)N2C(=O)c3ccccc3C2=O)c(=O)[nH]c1=O (configuration not stated)	-3	0	20	-8	-4
COc1ccc(N(CC(=O)NCc2ccco2)C(=O)CCC(=O)Nc2ccccn2)cc1	6	1	21*	10	7
CCOC(=O)C(C(=O)NCc1ccc(F)cc1)c1ncc(C(F)(F)F)cc1Cl (configuration not stated)	-4	3	25*	-12	-1
COc1ccc(OC)c(NC(=O)C2CC(=O)N(c3ccc(Br)cc3)C2)c1 (configuration not stated)	-8	0	26*	1	-5
COc1cccc(-n2nnnc2S(C)(=O)=O)c1	nt	3	-3	nt	80*
CC(=O)NC(c1cccc(F)c1)c1nc(-c2cccc(C(=O)O)c2)cs1 (configuration not stated)	14	nt	4	-11	1
O=Cc1ccc2noc(-c3ccc(F)cc3)c2c1	-2	7	24*	-16	-2
CCN(CC)C(=O)CN1C(=O)/C(=C/c2ccccc2)SC1=S	-7	1	20*	-10	-4
NC(=O)[C@@H]1CCCN1C(=O)[C@H]1O[C@@H](n2ccc(N)nc2=O)[C@H](O)[C@@H]1O	-2	nt	nt	-2	nt
CC[n+]1ccccc1/C=C/c1ccc(N(C)C)cc1	2	3	-144	-4	-2
NC(=O)C(c1ccc(Cl)cc1Cl)c1ncc(C(F)(F)F)cc1Cl (configuration not stated)	7	2	23*	13	-1
COc1ccc(CN(CC2CCC(C(=O)O)CC2)C(=S)Nc2ccccc2OC)cc1 (configuration not stated)	4	2	-4	4	-4
C[C@@H]([C@@H](O)c1ccccc1)N(C)C(=O)C(N)Cc1ccccc1 (some centres not stated)	-2	26*	3	4	-2
Cc1nc2ccccn2c1C(=O)N=Nc1c(O)n(CCC(C)C)c2ccccc12	16	-3	4	10	71*
CCCc1ccc(Oc2c(-c3ccc(O)c(C)c3O)n[nH]c2C)cc1	8	-4	-8	-2	10
O=C(NC1CCN(C(=O)Nc2cccc(Cl)c2)CC1)C1CCCCC1	7	15*	10	-6	0
C[n+]1cc[nH]c1SCC(=O)c1ccccc1	2	1	0	18	-1
CCCCCCCCCCOC(=O)Cn1c(COc2ccc(Cl)cc2)[n+](C)c2ccccc21	-6	1	20*	-2	35
CCOC(=O)c1ccccc1NC(=O)Cc1ccc(S(=O)(=O)N2CCCC2)s1	-9	-4	-8	2	-5
CC(C)c1ccc(CNc2ccc([N+](=O)[O-])cn2)cc1	2	4	-5	5	-1

From PubChem
